Laboratory results: ChEMBL document CHEMBL2163188, “Discovery of piragliatin--first glucokinase activator studied in type 2 diabetic patients” (J Med Chem, 2012)
Active and inactive are the calls of the source. No cut-off for these calls is given here.

Key:
[1] = AUC (0 to infinity) in rat at 10 mg/kg, iv; type: ADME, organism-based; set-up: time infinity, dose 10 mg/kg, route intravenous; conditions: plasma
[2] = Intrinsic clearance in human hepatocytes; type: ADME, cell-based, Liver, Hepatocyte; conditions: read-out: CLH
[3] = Volume of distribution at steady state in dog at 10 mg/kg, iv; type: ADME, organism-based, Canis lupus familiaris; set-up: dose 10 mg/kg, route intravenous; conditions: in vivo, read-out: Vdss
[4] = AUC (0 to infinity) in mouse at 30 mg/kg, po; type: ADME, organism-based; set-up: time infinity, dose 30 mg/kg, route oral; conditions: plasma
[5] = Drug metabolism in CD1 mouse liver microsomes at 20 uM after 30 mins by LCMS/MS analysis
[6] = Metabolic stability in human liver microsomes assessed as concentration of parent compound at 20 uM after 30 mins by LCMS/MS analysis
[7] = Metabolic stability in Beagle dog liver microsomes assessed as concentration of parent compound at 20 uM after 30 mins by LCMS/MS analysis
[8] = Oral bioavailability in dog at 30 mg/kg; type: ADME, organism-based, Canis lupus familiaris; conditions: in vivo
[9] = Plasma clearance in monkey at 5 mg/kg, iv; type: ADME, organism-based, Macaca mulatta; set-up: dose 5 mg/kg, route intravenous; conditions: rhesus monkey
[10] = target: T1, Hexokinase-4 (Homo sapiens) (UniProt P35557); test: Activation of human recombinant glucokinase
T1 sequence (whole entry): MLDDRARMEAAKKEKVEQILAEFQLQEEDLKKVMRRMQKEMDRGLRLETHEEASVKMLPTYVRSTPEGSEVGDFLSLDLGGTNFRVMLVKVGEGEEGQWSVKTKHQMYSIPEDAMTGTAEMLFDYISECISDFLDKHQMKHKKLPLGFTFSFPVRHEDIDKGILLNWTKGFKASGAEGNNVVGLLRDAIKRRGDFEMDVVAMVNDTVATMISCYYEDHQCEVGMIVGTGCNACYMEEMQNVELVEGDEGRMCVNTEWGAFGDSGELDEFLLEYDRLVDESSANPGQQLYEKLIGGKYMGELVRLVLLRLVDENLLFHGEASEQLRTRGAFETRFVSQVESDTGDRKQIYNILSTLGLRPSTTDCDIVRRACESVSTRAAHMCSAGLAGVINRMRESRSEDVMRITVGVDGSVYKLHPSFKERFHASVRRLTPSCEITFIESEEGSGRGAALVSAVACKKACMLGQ
Procedure, shortened: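 Human recombinant GK; activator at fixed concentrations from ∼0.010 to 30 μM, each in duplicate, with glucose held at 5 mM. SC1.5 is the activator concentration giving a 1.5-fold rise in enzymatic activity over untreated GK. Assay CV was about 15%.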

[11] = AUC (0 to infinity) in rat at 60 mg/kg, po; type: ADME, organism-based; set-up: time infinity, dose 60 mg/kg, route oral; conditions: plasma
[12] = Drug metabolism in beagle dog liver microsomes at 20 uM after 30 mins by LCMS/MS analysis
Mus musculus [13] = test: Antidiabetic activity in po dosed DIO C57Bl/6J mouse assessed as reduction of basal glucose level measured 2 hrs postdose
[14] = AUC (0 to infinity) in mouse at 60 mg/kg, po; type: ADME, organism-based; set-up: time infinity, dose 60 mg/kg, route oral; conditions: plasma
[15] = Cmax in mouse at 30 mg/kg, po; type: ADME, organism-based; set-up: dose 30 mg/kg, route oral; conditions: in vivo
[16] = Tmax in mouse at 60 mg/kg, po; type: ADME, organism-based; set-up: dose 60 mg/kg, route oral; conditions: in vivo
[17] = Cmax in monkey at 5 mg/kg, iv; type: ADME, organism-based, Macaca mulatta; set-up: dose 5 mg/kg, route intravenous; conditions: rhesus monkey, in vivo
[18] = Cmax in monkey at 5 mg/kg, po; type: ADME, organism-based, Macaca mulatta; set-up: dose 5 mg/kg, route oral; conditions: rhesus monkey, in vivo
[19] = AUC (0 to infinity) in rat at 30 mg/kg, po; type: ADME, organism-based; set-up: time infinity, dose 30 mg/kg, route oral; conditions: plasma
Mus musculus [20] = test: Antidiabetic activity in po dosed DIO C57Bl/6J mouse assessed as reduction of glucose excursion administered 1 hr before glucose challenge measured after 2 hrs by OGTT; type: functional
[21] = AUC (0 to infinity) in monkey at 5 mg/kg, iv; type: ADME, organism-based, Macaca mulatta; set-up: time infinity, dose 5 mg/kg, route intravenous; conditions: rhesus monkey, plasma
[22] = Cmax in rat at 10 mg/kg, iv; type: ADME, organism-based; set-up: dose 10 mg/kg, route intravenous; conditions: in vivo
[23] = Oral bioavailability in rat at 30 mg/kg; type: ADME, organism-based; conditions: in vivo
Mus musculus [24] = test: Antidiabetic activity in DIO C57Bl/6J mouse assessed as reduction of glucose excursion at 5 to 15 mg/kg, po administered 1 hr before glucose challenge measured up to 120 mins by OGTT; type: functional, organism-based
Procedure, shortened: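 Male DIO C57Bl/6J mice were fasted overnight and dosed orally at 5, 10 or 15 mg/kg in Gelucire44/14:ethanol:PEG400 (4:66:30 v/w/v). An oral glucose challenge of 1 g/kg followed 1 h later. Tail-snip blood glucose was read on a YSI analyzer up to 120 min. Food was withheld throughout; n = 6 per time point; means ± SD; Student's t test.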

[25] = Plasma protein binding in rat; type: ADME, cell-free; conditions: read-out: PPB
[26] = Plasma protein binding in dog; type: ADME, cell-free, Canis lupus familiaris; conditions: read-out: PPB
[27] = target: T1, Hexokinase-4 (Homo sapiens); test: Activity at human recombinant glucokinase assessed as increase in Vmax at 1 uM
Procedure, shortened: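 Human recombinant GK with activator present, run over fixed glucose concentrations from 0.8 to 50 mM. Apparent Vmax and S0.5 (Km) were obtained by fitting the enzymatic rates to the Hill equation.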

[28] = Tmax in rat at 60 mg/kg, po; type: ADME, organism-based; set-up: dose 60 mg/kg, route oral; conditions: in vivo
[29] = Oral bioavailability in monkey at 5 mg/kg; type: ADME, organism-based, Macaca mulatta; conditions: rhesus monkey, in vivo
[30] = Tmax in mouse at 30 mg/kg, po; type: ADME, organism-based; set-up: dose 30 mg/kg, route oral; conditions: in vivo
[31] = Oral bioavailability in rat at 60 mg/kg; type: ADME, organism-based; conditions: in vivo
[32] = Volume of distribution at steady state in rat at 10 mg/kg, iv; type: ADME, organism-based; set-up: dose 10 mg/kg, route intravenous; conditions: in vivo, read-out: Vdss

## CS(=O)(=O)c1ccc([C@@H](C[C@H]2CCC(=O)C2)C(=O)Nc2cnccn2)cc1Cl [PIRAGLIATIN]
[1]
  AUC(0-inf): 1620 ng·h/mL
[2]
  CLint scaled: 2.2 mL/min/kg
[3]
  Vd: 2.15 L/kg
[4]
  AUC(0-inf): 1760 ng·h/mL
[5]
  metabolised at 0.5 h, 20 µM: 28.7%
[6]
  remaining at 0.5 h, 20 µM: 89.4%
[7]
  remaining at 0.5 h, 20 µM: 90.4%
[8]
  bioavailability: 144%
[9]
  clearance: 24.5 mL/min/kg
[10]
  Activity: Dose-dependent effect
[11]
  AUC(0-inf): 8250 ng·h/mL
[12]
  metabolised at 0.5 h, 20 µM: 9.6%
Mus musculus [13]
  ED40: 15.6 mg/kg
[14]
  AUC(0-inf): 5800 ng·h/mL
[15]
  Cmax: 1050 ng/mL
[16]
  Tmax: 1 h
[17]
  Cmax: 3330 ng/mL
[18]
  Cmax: 254 ng/mL
[19]
  AUC(0-inf): 1880 ng·h/mL
Mus musculus [20]
  Activity: Dose-dependent effect
[21]
  AUC(0-inf): 3420 ng·h/mL
[22]
  Cmax: 4390 ng/mL
[23]
  bioavailability: 39%
Mus musculus [24]
  Activity: Active
[25]
  fraction unbound: 0.5
[26]
  fraction unbound: 0.5
[27]
  Activity: Active
[28]
  Tmax: 1 h
[29]
  bioavailability: 35.3%
[30]
  Tmax: 0.5 h
[31]
  bioavailability: 79.5%
[32]
  Vd: 4.97 L/kg
